Results published in publication PMC2773129 (JACC. Cardiovascular imaging, 2009).
Bridges are numbered along the chain shown (N, C = ends). Roman numbers before positions name the chains, in order. Where no end group is shown, it is not given here. The star is where a group is joined. X1 = O=C(CON=Cc1ccc(F)cc1)*

Legend:
[1] = system: VCAM-1 expression in atherosclerotic plaques; assay: In vivo PET-CT imaging of aortic root; parameters: species or system mouse; details: apoE-/- mice, PET-CT initiated 1 hour after injection, mean±SEM
[2] = Biodistribution by gamma counting of harvested organs; assay type: in vivo; details: mouse, iv, 150 uCi, total radioactivity
Procedure, shortened: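 Test compound (¹⁸F-labelled peptide, 150 μCi) injected into the tail vein of 6 wild-type mice under isoflurane anaesthesia. Mice were killed at 4 h and perfused with saline. Organs and feces were harvested and counted in a gamma counter. Counts were corrected for decay and residual injection-site activity and expressed as %ID per gram tissue, mean±SEM.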

[3] = system: rejected cardiac allograft, VCAM-1; assay: 18F-4V uptake in heterotopic allograft heart transplant rejection; assay type: in vivo, mouse; details: day 7 after heart transplantation
[4] = system: infarcted myocardium, VCAM-1; assay: 18F-4V uptake after myocardial infarction; assay type: in vivo, mouse; details: mice 5 days after MI, without antibody blocking
[5] = system: atherosclerotic plaques, VCAM-1; assay: Ex vivo uptake of 18F-4V in excised aortas; parameters: species or system mouse

tissue uptake at 4 h ([2]; aorta): 1.3 ± 0.4 %ID/g
tissue uptake at 4 h ([2]; bone): 1.3 ± 0.4 %ID/g
tissue uptake at 4 h ([2]; esophagus): 1.5 ± 0.5 %ID/g
tissue uptake at 4 h ([2]; fat): 1.7 ± 0.1 %ID/g
dose excreted at 4 h ([2]; feces): 0.2 ± 0.1%
tissue uptake at 4 h ([2]; heart): 0.6 ± 0.2 %ID/g
tissue uptake at 4 h ([2]; kidney): 13.2 ± 2.8 %ID/g
tissue uptake at 4 h ([2]; large intestine): 1.4 ± 0.5 %ID/g
tissue uptake at 4 h ([2]; liver): 3.7 ± 1.1 %ID/g
tissue uptake at 4 h ([2]; lung): 2.2 ± 0.8 %ID/g
tissue uptake at 4 h ([2]; lymph node): 3.7 ± 0.3 %ID/g
tissue uptake at 4 h ([2]; skeletal muscle): 0.7 ± 0.3 %ID/g
tissue uptake at 4 h ([2]; skin): 1.7 ± 0.6 %ID/g
tissue uptake at 4 h ([2]; small intestine): 1.9 ± 0.4 %ID/g
tissue uptake at 4 h ([2]; spleen): 2.1 ± 0.6 %ID/g
tissue uptake at 4 h ([2]; stomach): 1.7 ± 1.1 %ID/g
tissue uptake at 4 h ([2]; thymus): 0.9 ± 0.3 %ID/g
tissue uptake at 4 h ([2]; whole blood): 1.5 ± 0.4 %ID/g
Substance: I: VHPKQHRGGSYKKK(X1) / II: VHPKQHRGGSYK / III: VHPKQHRGGSY / IV: VHPKQHRGGSY (amide I:12-IV:C, I:13-II:C, II:12-III:C) [^18F-4V]
PET signal in murine atheroma (standard uptake value) [1]: 0.31±0.02 SUV
graft to background ratio after pre-injection of VCAM-1 targeted antibody ([3]; pre-injection with VCAM-1 targeted antibody): 1.4
graft to background ratio ([3]; without antibody blocking): 2.4
infarct activity to background ratio [4]: 3.1
ex vivo %IDGT in murine atheroma ([5]; apoE-/- mice, ex vivo, mean±SEM): 5.9±1.5 %IDGT
uptake in the aortic root, higher in apoE-/- mice compared to wild type ([5]; excised aortas, apoE-/- vs wild-type mice, p < 0.05): 312%
